Here are results for two substances from publication PMC9907348 (Molecular Pharmaceutics, 2023).

The nature of the series: Intravital two-photon microscopy of renal disposition. Type of series: in vivo, Munich Wistar Frömter rats. The settings on record: rat; for course of subapical brush border fluorescence / vascular fluorescence after infusion: single iv bolus ∼300 μg/kg; for course of subapical brush border fluorescence: infusion movie ∼2 min 10 s to 300 s. The gist of the method: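 Munich Wistar Frömter rats (9–12 weeks), fed ad libitum, with temperature monitored. Outer-cortex glomeruli with visible S1 proximal tubule openings were marked before a bolus of TAMRA- or TAMRA/QSY7-labelled peptide via an indwelling jugular line. 40 kDa FITC-dextran outlined the brush border. Two-photon excitation was at 800 nm (2.0% transmissivity), imaging for ~60 min. Fluorescence was measured over capillary-loop and subapical brush border regions.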

The mark [1] stands for this setting: iv, intravital two-photon microscopy.
Where [2] appears, read: intravital two-photon microscopy.
Setting [3] is: iv, postinjection, 40 kDa FITC-dextran given just before.

Turning to 5-TAMRA exenatide [TAMRA-Ex], the “course of subapical brush border fluorescence” value is “rapid appearance”. Also, under setting [1], the glomerular filtration result is given as “rapid glomerular filtration”; the “proximal tubule (PTEC) binding and endocytosis” value is “rapid and extensive proximal tubule binding and endocytosis”. Besides, the “vascular fluorescence after infusion” value under setting [2] was “immediate and pronounced detection of fluorescence”.
For 5-TAMRA-QSY7 exenatide [FRET-Ex], the “course of subapical brush border fluorescence” value is reported as “protracted linear increase”. Under setting [3], the “time at which fluorescence was detected within apical vesicular arrangements” value is not above 80 s and the “time at which fluorescence within apical vesicular arrangements became marked” value is on record as not above 200 s. Besides, the “vascular fluorescence after infusion” value under setting [2] was “virtually undetectable”.
